# Columns and labels:
# [1] = biological target: RNA topoisomerase activity of E. coli topoisomerase I (EcoTop1) (Escherichia coli, UniProt P06612); assay: RNA topoisomerase inhibition assay; format: biochemical; details: 10 nM EcoTop1; for inhibitory effect on the RNA topoisomerase activity of EcoTop1: at concentrations up to 50 μM; for concentration at which RNA topoisomerase activity is inhibited: concentration-dependent, 2.5–40 μM tested; for effect on the RNA topoisomerase activity of EcoTop1: even at 80 μM concentrations
# [2] = test system: human prostate cancer cell line DU-145; assay: Cytotoxicity; format: cell-based; details: 48 h treatment, SRB
# Outline: (§1)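 Cells grown per ATCC protocols, trypsin-EDTA harvested, trypan-blue counted, seeded at […] cells/well, and allowed to recover 24 h (37 °C, 5% CO2). They were then treated in triplicate at final 20, 10, 5, 2.5, 1.25, 0.625 and 0.0625 μM for 48 h. Fixed with cold TCA (16% final, 4 °C, 1 h), stained 15 min with SRB in 1% acetic acid, dye dissolved in 10 mM Tris base, A560 read. IC50 derived from absorbance; study done in duplicate.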
# [3] = test system: Gram-positive bacterial strains; assay: MIC by microbroth dilution, summary over strains in text; format: cell-based; details: Shigella flexneri, read-out: MIC values against most Gram-positive strains
# S. aureus 29213 = details: compounds 1–4 reproduced; ref [35]; cited from earlier work
# S. aureus 33591 = details: compounds 1–4 reproduced; ref [35]; cited from earlier work
# E. faecalis 29212 = details: compounds 1–4 reproduced; ref [35]; cited from earlier work
# [4] = biological target: T1, human DNA topoisomerase I (Homo sapiens, UniProt P11387); details: read-out: IC50 hTopoI, values reproduced, ref [35]; cited from earlier work
# T1 sequence (P11387 1-765): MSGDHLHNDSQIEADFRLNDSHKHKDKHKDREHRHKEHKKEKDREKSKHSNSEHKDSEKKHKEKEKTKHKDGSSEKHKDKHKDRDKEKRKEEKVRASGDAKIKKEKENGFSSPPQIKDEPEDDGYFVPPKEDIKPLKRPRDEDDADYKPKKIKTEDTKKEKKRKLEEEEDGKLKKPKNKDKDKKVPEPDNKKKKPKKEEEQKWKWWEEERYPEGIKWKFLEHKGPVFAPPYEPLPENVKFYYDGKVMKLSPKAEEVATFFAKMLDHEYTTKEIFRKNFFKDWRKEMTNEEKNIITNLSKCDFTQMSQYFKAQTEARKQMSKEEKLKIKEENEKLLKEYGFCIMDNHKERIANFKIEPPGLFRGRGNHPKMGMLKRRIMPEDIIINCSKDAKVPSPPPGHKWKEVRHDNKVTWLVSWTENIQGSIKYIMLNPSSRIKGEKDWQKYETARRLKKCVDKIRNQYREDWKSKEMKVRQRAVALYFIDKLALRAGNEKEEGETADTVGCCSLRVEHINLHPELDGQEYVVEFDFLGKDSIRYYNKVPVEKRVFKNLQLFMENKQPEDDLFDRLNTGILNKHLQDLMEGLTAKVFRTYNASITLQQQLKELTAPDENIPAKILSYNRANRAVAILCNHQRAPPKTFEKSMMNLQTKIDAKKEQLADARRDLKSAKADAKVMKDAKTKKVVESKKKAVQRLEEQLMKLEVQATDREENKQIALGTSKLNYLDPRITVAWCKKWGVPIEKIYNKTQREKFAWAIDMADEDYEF
# E. coli 25922 = details: compounds 1–4 reproduced; ref [35]; cited from earlier work
# E. coli K12 = details: compounds 1–4 reproduced; ref [35]; cited from earlier work
# Cytotoxicity [5] = format: cell-based, human; details: human, DU-145 prostate cancer cells
# Outline: as §1
# A. baumanni 19606 = assay: MIC by microbroth dilution; format: cell-based, Acinetobacter baumanni; details: Acinetobacter, 19606, 24 h, read-out: MIC A. baumanni 19606
# Outline: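 CLSI microbroth dilution in Mueller-Hinton broth. Strains were grown at 37 °C with shaking to log phase, pelleted, and resuspended in 0.85% saline to OD625 0.1. Final inoculum 5 × 10^5 CFU/mL in 96-well plates, tested in triplicate, incubated 24 h at 37 °C. Growth was read as OD at 625 nm.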
# Cytotoxicity [6] = format: cell-based; details: human, PCS 201-010 normal dermal fibroblast cells
# Outline: as §1
# [7] = biological target: E. coli DNA topoisomerase I (Escherichia coli, UniProt P06612); format: biochemical; details: at 50 μM
# Sequence of E. coli DNA topoisomerase I (P06612 whole entry): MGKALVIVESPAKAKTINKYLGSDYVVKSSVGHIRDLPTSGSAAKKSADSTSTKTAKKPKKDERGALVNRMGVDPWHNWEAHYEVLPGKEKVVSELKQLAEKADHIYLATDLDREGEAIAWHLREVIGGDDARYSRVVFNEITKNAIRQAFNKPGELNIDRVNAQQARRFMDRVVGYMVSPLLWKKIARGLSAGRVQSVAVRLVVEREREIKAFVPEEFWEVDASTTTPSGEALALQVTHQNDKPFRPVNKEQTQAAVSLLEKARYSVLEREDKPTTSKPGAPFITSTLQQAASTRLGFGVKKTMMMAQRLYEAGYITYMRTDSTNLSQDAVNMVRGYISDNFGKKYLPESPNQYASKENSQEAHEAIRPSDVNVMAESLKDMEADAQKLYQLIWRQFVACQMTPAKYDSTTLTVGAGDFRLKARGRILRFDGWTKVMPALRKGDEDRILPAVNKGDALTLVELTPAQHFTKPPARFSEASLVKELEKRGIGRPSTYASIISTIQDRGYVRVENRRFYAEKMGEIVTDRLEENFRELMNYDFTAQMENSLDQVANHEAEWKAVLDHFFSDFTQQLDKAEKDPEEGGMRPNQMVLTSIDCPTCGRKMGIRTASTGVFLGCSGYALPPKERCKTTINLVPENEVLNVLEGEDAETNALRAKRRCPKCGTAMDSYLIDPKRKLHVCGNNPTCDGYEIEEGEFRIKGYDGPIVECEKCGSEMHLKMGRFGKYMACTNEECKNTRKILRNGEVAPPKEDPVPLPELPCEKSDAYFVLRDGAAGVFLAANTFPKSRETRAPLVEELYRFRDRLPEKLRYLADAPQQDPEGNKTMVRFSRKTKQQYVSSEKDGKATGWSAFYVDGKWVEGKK
# Sequence of RNA topoisomerase activity of E. coli topoisomerase I (EcoTop1) (P06612 whole entry): as above
compound,measurement,setting,value
C#CCOc1ccc(-c2nc3ccc(-c4nc5ccc(N6CCN(C)CC6)cc5[nH]4)cc3[nH]2)cc1 [Compound 1],inhibitory effect on the RNA topoisomerase activity of EcoTop1,[1],no discernible inhibitory effect
same,cytotoxicity to DU-145 compared with Hoechst 33258,[2],more cytotoxic
same,MIC,[3],0.3 to 4 µg/mL
same,MIC S. aureus 29213,S. aureus 29213,2 to 4 µg/mL
same,MIC S. aureus 33591,S. aureus 33591,2 to 4 µg/mL
same,MIC E. faecalis 29212,E. faecalis 29212,16 to 32 µg/mL
C#CCCCCOc1ccc(-c2nc3ccc(-c4nc5ccc(N6CCN(C)CC6)cc5[nH]4)cc3[nH]2)cc1 [Compound 2],inhibitory effect on the RNA topoisomerase activity of EcoTop1,[1],no discernible inhibitory effect
same,cytotoxicity to DU-145 compared with Hoechst 33258,[2],more cytotoxic
same,MIC,[3],0.3 to 4 µg/mL
same,IC50,[4],> 50 µM
same,MIC S. aureus 29213,S. aureus 29213,2 to 4 µg/mL
same,MIC S. aureus 33591,S. aureus 33591,2 to 4 µg/mL
same,MIC E. coli 25922,E. coli 25922,8 to 16 µg/mL
same,MIC E. coli K12,E. coli K12,8 to 16 µg/mL
C#CCCCCCCCCCOc1ccc(-c2nc3ccc(-c4nc5ccc(N6CCN(C)CC6)cc5[nH]4)cc3[nH]2)cc1 [Compound 3],concentration at which RNA topoisomerase activity is inhibited,[1],about 10 μM
same,IC50 at 48 h,Cytotoxicity [5],> 10 µM
same,IC50,[4],> 50 µM
same,MIC E. faecalis 29212,E. faecalis 29212,16 to 32 µg/mL
same,MIC E. coli K12,E. coli K12,8 to 16 µg/mL
C#CCOCCCCOc1ccc(-c2nc3ccc(-c4nc5ccc(N6CCN(C)CC6)cc5[nH]4)cc3[nH]2)cc1 [Compound 4],inhibitory effect on the RNA topoisomerase activity of EcoTop1,[1],no discernible inhibitory effect
same,cytotoxicity to DU-145 compared with Hoechst 33258,[2],more cytotoxic
same,MIC,[3],0.3 to 4 µg/mL
same,IC50,[4],> 50 µM
same,MIC S. aureus 29213,S. aureus 29213,2 to 4 µg/mL
same,MIC S. aureus 33591,S. aureus 33591,2 to 4 µg/mL
same,MIC E. coli 25922,E. coli 25922,8 to 16 µg/mL
same,MIC E. coli K12,E. coli K12,8 to 16 µg/mL
"C#CCOCCCCCCOc1ccc(-c2nc3ccc(-c4nc5ccc(N6CCN(C)CC6)cc5[nH]4)cc3[nH]2)cc1 [Compound 5, 6-(4-Methylpiperazin-1-yl)-2′-(4-(6-(prop-2-ynyloxy)-hexyloxy)phenyl)-1H,3′H-2,5′-bibenzo[d]imidazole]",inhibitory effect on the RNA topoisomerase activity of EcoTop1,[1],no discernible inhibitory effect
same,MIC,A. baumanni 19606,> 32 µg/mL
same,cytotoxicity to DU-145 compared with Hoechst 33258,[2],more cytotoxic
"C#CCOCCCCCCCCOc1ccc(-c2nc3ccc(-c4nc5ccc(N6CCN(C)CC6)cc5[nH]4)cc3[nH]2)cc1 [Compound 6, 6-(4-Methylpiperazin-1-yl)-2′-(4-(8-(prop-2-ynyloxy)octyloxy)phenyl)-1H,3′H-2,5′-bibenzo[d]imidazole]",concentration at which RNA topoisomerase activity is inhibited,[1],about 10 μM
same,cytotoxicity to DU-145 compared with Hoechst 33258,[2],more cytotoxic
"C#CCOCCCCCCCCCCOc1ccc(-c2nc3ccc(-c4nc5ccc(N6CCN(C)CC6)cc5[nH]4)cc3[nH]2)cc1 [Compound 7, 6-(4-Methylpiperazin-1-yl)-2′-(4-(10-(prop-2-ynyloxy)decyloxy)phenyl)-1H,3′H-2,5′-bibenzo[d]imidazole]",concentration at which RNA topoisomerase activity is inhibited,[1],about 10 μM
same,MIC,A. baumanni 19606,> 32 µg/mL
same,IC50 at 48 h,Cytotoxicity [5],> 10 µM
"C#CCOCCCCCCCCCCCCOc1ccc(-c2nc3ccc(-c4nc5ccc(N6CCN(C)CC6)cc5[nH]4)cc3[nH]2)cc1 [Compound 8, 6-(4-Methylpiperazin-1-yl)-2′-(4-(12-(prop-2-ynyloxy)dodecyloxy)phenyl)-1H,3′H-2,5′-bibenzo[d]imidazole]",concentration at which RNA topoisomerase activity is inhibited,[1],about 10 μM
same,IC50 at 48 h,Cytotoxicity [5],> 10 µM
same,IC50 at 48 h,Cytotoxicity [6],> 10 µM
"C#CCOCCOCCOCCOCCOCCOCCOc1ccc(-c2nc3ccc(-c4nc5ccc(N6CCN(C)CC6)cc5[nH]4)cc3[nH]2)cc1 [Compound 9, 2′-(4-(3,6,9,12,15,18-Hexaoxahenicos-20-ynyloxy)phenyl)-6-(4-methylpiperazin-1-yl)-1H,3′H-2,5′-bibenzo[d]imidazole]",inhibition of the activity of E. coli DNA topoisomerase I,[7],did not significantly inhibit
same,inhibitory effect on the RNA topoisomerase activity of EcoTop1,[1],no discernible inhibitory effect
same,MIC,A. baumanni 19606,> 32 µg/mL
same,IC50 at 48 h,Cytotoxicity [5],> 10 µM
"Oc1ccc(-c2nc3ccccc3[nH]2)cc1 [Compound 13, 4-(1H-Benzo[d]imidazol-2-yl)phenol]",MIC,A. baumanni 19606,16 to 32 µg/mL
"CN1CCN(c2ccc3nc(-c4ccc(OCCCNC(=O)OC(C)(C)C)cc4)[nH]c3c2)CC1 [Compound 15, tert-Butyl 3-(4-(6-(4-Methylpiperazin-1-yl)-1H-benzo[d]imidazol-2-yl)phenoxy)propylcarbamate]",MIC,A. baumanni 19606,> 32 µg/mL
"CN1CCN(c2ccc3nc(-c4ccc(OCc5cn(CCN=[N+]=[N-])nn5)cc4)[nH]c3c2)CC1 [Compound 19, 2-(4-((1-(2-Azidoethyl)-1H-1,2,3-triazol-4-yl)methoxy)-phenyl)-6-(4-methylpiperazin-1-yl)-1H-benzo[d]imidazole]",MIC,A. baumanni 19606,> 32 µg/mL
CN1CCN(c2ccc3nc(-c4ccc(OCc5cn(CCCCN=[N+]=[N-])nn5)cc4)[nH]c3c2)CC1 [Compound 20],inhibitory effect on the RNA topoisomerase activity of EcoTop1,[1],no discernible inhibitory effect
"C#Cc1ccc(-c2cn(CCOc3ccc(-c4nc5ccc(N6CCN(C)CC6)cc5[nH]4)cc3)nn2)cc1 [Compound 21, 2-(4-(2-(4-(4-Ethynylphenyl)-1H-1,2,3-triazol-1-yl)ethoxy)-phenyl)-6-(4-methylpiperazin-1-yl)-1H-benzo[d]imidazole]",MIC,A. baumanni 19606,> 32 µg/mL
"CN1CCN(c2ccc3nc(-c4ccc5nc(-c6ccc(O)cc6)[nH]c5c4)[nH]c3c2)CC1.Cl.Cl.Cl [Hoechst 33258, reference compound]",IC50 at 48 h,Cytotoxicity [5],> 10 µM
same,MIC,[3],0.3 to 4 µg/mL
"CCOc1ccc(-c2nc3cc(-c4nc5cc(N6CCN(C)CC6)ccc5[nH]4)ccc3[nH]2)cc1 [Hoechst 33342, reference compound]",effect on the RNA topoisomerase activity of EcoTop1,[1],do not have any effect
same,MIC,[3],0.3 to 4 µg/mL
"CCOc1ccc2nc3cc(N)ccc3c(N)c2c1 [ethacridine, reference compound]",effect on the RNA topoisomerase activity of EcoTop1,[1],do not have any effect

# From paper PMC12125705 (Journal of medicinal chemistry, 2017)
